Screens from PubChem BioAssay.
Sampled rows, rich in hits. Any-hit rate of the full collection: about 1.3%.
NS3 helicase inh = inhibitors of HCV NS3 helicase, primary screen, biochemical, Cy5 molecular beacon fluorescence; Hepatitis C virus NS3 helicase; NS3 helicase DNA unwinding; inhibition, % at 10.9 µM; 0.56% of 290,000 active;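 active means inhibition above the mean of all tested compounds plus 3 SD, set per campaign, cut at about 35% in these data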;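 further: 0% = DMSO wells and 100% = thioflavine S control wells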
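Control set: DMSO versus 110 µM thioflavine S; Material: NS3 helicase fragment of HCV; Measured by: Cy5 fluorescence at 0 and 60 min, beacon hairpin quenching; Read-out basis: percent inhibition from t60/t0 fluorescence ratio; Times: reaction time 60 min, 25 °C; Repeats: single replicate; Compound dosing: single dose, 10.9 µM nominal final, DMSO 0.8% final.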
core dimer inh = inhibitors of HCV core protein dimerization, primary screen, biochemical, TR-FRET, high-throughput. TR-FRET GST/Flag-core106 dimerization, 1536-well. AID 1899, 2009. 0.33% of 300,000 active. inhibition, % at 5 µM;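 active means inhibition above the mean of all tested compounds plus 3 SD, set per screening campaign, cut at about 45% in these data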
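Assay system: Tagged HCV core106 pair (GST and Flag) | Buffer or medium: KF-containing HEPES buffer, pH 7.45, DTT, CHAPS, BSA | Also added: Eu donor and XL665 acceptor anti-tag antibodies | Dosing: One concentration, 5 µM, in 0.5% DMSO | Timing: 4 h at 22.5 °C | Technique: TR-FRET 671 and 617 nm emission | Repeats: Singlicate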
Tb MetRS inh = T. brucei MetRS inhibitors, primary screen, biochemical, luminescence; purified T. brucei MetRS, ATP depletion, Kinase-Glo luminescence; 0.4% of 360,000 active; methionyl-tRNA synthetase (Trypanosoma brucei brucei); inhibition, % at 11.9 µM;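 active means inhibition above a per-plate cutoff of the control wells' mean inhibition plus 3 SD, cut at about 5.5% in these data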;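 further: 0% = DMSO wells median and 100% = median of wells with control inhibitor compound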
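assay system = parasite MetRS enzyme | timing = 15 min preincubation, 2 h reaction, all 25 °C | evaluation = percent inhibition relative to median high and low control wells | medium = HEPES buffer containing pyrophosphatase, BSA, spermine, DTT | compound = single dose, 11.9 µM final nominal, 0.9% final DMSO | detection = Kinase-Glo luminescence, ATP depletion format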
Hep lipid drop = inhibitors of hepatocyte lipid droplet formation, primary screen, imaging, high-throughput imaging, BODIPY stain; AML12 mouse hepatocytes, oleate lipid droplets; inhibition, % at 6.5 µM; 0.4% of 240,000 active; AID 1656, 2009;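 active means lipid droplet intensity inhibited by at least 50%, with more than 500 cells counted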
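Assay system: AML12 hepatocytes (mouse); Probe or stimulus: oleic acid at 100 µM to induce lipid droplet formation; Dosing: compound at 6.5 µM only; Schedule: compound with oleate, overnight; Detection: fluorescence imaging, 20x objective, two fields per well; Measure: % inhibition of lipid droplet signal.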
TbMetRS confirm = T. brucei MetRS inhibitors, confirmation, biochemical, luminescence; inhibition, % at 11.9 µM; shares compounds with Tb MetRS inh; 93% of 1,400 active; T. brucei MetRS enzyme, luminescence (ATP depletion); in the data active means inhibition above about 7%
Jurkat cytotox = Jurkat T cell cytotoxicity, cytotoxicity control for T. brucei MetRS inhibitor project, luminescence, high throughput; Jurkat cells viability, ATP luminescence; 12% of 1,400 active; shares compounds with Tb MetRS inh; inhibition, % at 8.3 µM; in the data active means inhibition above about 15%;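 further: 0% = vehicle and 100% = reference inhibitor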
Tb MetRS inh FP = T. brucei MetRS inhibitors, orthogonal assay for T. brucei MetRS inhibitor project, biochemical, fluorescence polarization | 44% of 1,400 active | inhibition, % at 11.9 µM | purified T. brucei MetRS | shares compounds with Tb MetRS inh; in the data active means inhibition above about 17%;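 further: 0% = vehicle wells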
Starred values were filed as active, the others as inactive; . = not tested or not shown.

SMILES	NS3 helicase inh	core dimer inh	Tb MetRS inh	Hep lipid drop	TbMetRS confirm	Jurkat cytotox	Tb MetRS inh FP
COc1ccccc1N1C(=O)CC(Nc2ccc(N3CCOCC3)cc2)C1=O (stereo not drawn)	28	-10	1	4	.	.	.
Cc1ccc(/C=N/NC(=O)CCCOc2ccc(Cl)cc2Cl)cc1	-7	-5	2	-1	.	.	.
CC(=O)NCCCOc1ccc([N+](=O)[O-])cc1Cl	-5	-11	7.3*	3	14*	-1	5
CCCc1ncc(CN2CCC(C(=O)Nc3cccc(-c4cscn4)c3)CC2)cn1	2	-2	-1	-7	.	.	.
CC(/C=C1\SC(=S)N(NC(=O)c2cccc(O)c2)C1=O)=C\c1ccccc1	10	28	1	-3	.	.	.
COc1cccc(CNC(=O)CSc2nnc3c(n2)[nH]c2ccc(OC)cc23)c1	0	2	1	19	.	.	.
Cc1cc(SCC(=O)N/N=C/c2ccc(O)c(O)c2O)c(C)cc1Br	24	4	76*	-6	103*	56*	84*
CSc1ccc(CCNC(=O)CN2C(=O)c3cccnc3Oc3ccc(C)cc32)cc1	-6	-2	0	-20	.	.	.
Clc1ccc(NCc2nnc3n2CCCCC3)cc1	-10	-1	0	8	.	.	.
C=CCc1cc(OC)ccc1OCCOCCN1CCc2ccccc2C1	-20	2	0	-4	.	.	.
CC(C)(C)C(=O)CSc1nc2ncc(Br)cc2[nH]1	7	-6	7.5*	.	18*	-1	7
CCOC(=O)N1CCN(C(=O)C2CCN(C(=O)c3ccccc3C)CC2)CC1	.	.	0	.	.	.	.
CC(=O)Nc1ccccc1NC(=O)c1ccccc1-c1ccccc1	-5	0	46*	.	3	-1	-4
CCN(CC(=O)Nc1c(F)cccc1F)C(=O)c1ccc2ccccc2n1	.	-1	-1	.	.	.	.
O=C(Cc1cccs1)NCc1cc(Cl)cc(Cl)c1	-1	4	56*	.	73*	-2	44*
O=C(COc1ccc(Cl)cc1Cl)NNC(=S)NCc1ccco1	7	13	6.4*	1	4	12	15
CCn1c(SCC(=O)c2c[nH]c3ccccc23)nc2cc(S(=O)(=O)N3CCOCC3)ccc21	-1	10	18*	-25	82*	2	60*
CCC1CCCCN1C(=S)Nc1cccc(S(=O)(=O)N(C)C)c1 (stereo not drawn)	5	2	0	-3	.	.	.
CN(CC1CCOCC1)C(=O)CC1C(=O)NCCN1CC(c1ccccc1)c1ccccc1 (stereo not drawn)	-8	9	0	8	.	.	.
CCc1cccc(NC(=O)CCCSc2nc3ccccc3[nH]2)c1	-10	4	26*	4	44*	6	17*
COc1ccc(OCC(=O)Nc2cccc(-c3nc4ccccc4[nH]3)c2)cc1	-6	4	7.1*	.	12*	4	31*
CCc1ccc(NC(=O)c2ccc(-n3cncn3)c([N+](=O)[O-])c2)cc1	.	-9	13*	.	39*	1	20*
COc1cc(/C=C(\C#N)c2nc3ccccc3[nH]2)ccc1Oc1ccc([N+](=O)[O-])cn1	2	9	21*	.	63*	24*	37*
COc1ccc(CNC(=O)CSc2nc3ccccc3n2C(C)=O)cc1	1	9	17*	4	29*	-3	10
COc1cc(CNc2ncnc3c2[nH]c2ccc(C)cc23)cc(OC)c1	-30	6	75*	13	84*	7	80*
SMILES	NS3 helicase inh	core dimer inh	Tb MetRS inh	Hep lipid drop	TbMetRS confirm	Jurkat cytotox	Tb MetRS inh FP
O=C(O)CCCCCn1c(SCC(=O)c2ccc(O)c(O)c2)nc2ccsc2c1=O	6	-6	6.2*	11	14*	0	36*
COc1ccc(CNC(=O)CSc2nnc3c(n2)[nH]c2ccc(C)cc23)cc1	-20	11	33*	0	82*	0	55*
O=C(Cc1ccccc1)Nc1nonc1NC(=O)c1ccccc1	4	1	9.1*	.	16*	4	10
CO/N=C(\c1nonc1N)N1CCN(c2ccc(Cl)cc2[N+](=O)[O-])CC1	-8	3	16*	.	24*	10	21*
COc1ccc(C(CNC(=O)Nc2ccccc2)N2CCN(C)CC2)cc1 (stereo not drawn)	0	-9	0	-1	.	.	.
O=C(N/N=C/c1cc(Br)c(O)c(Br)c1O)c1cccnc1	32	-5	-1	-5	.	.	.
O=C(Cc1ccc(Cl)cc1)Nc1cccc(S(=O)(=O)Nc2ccccc2F)c1	1	8	0	-38	.	.	.
O=C(NCCc1cccc(Cl)c1)c1ccc(Cl)c([N+](=O)[O-])c1	-3	-4	2	-4	.	.	.
O=C(c1ccco1)N1CCN(C(=O)c2ccc(COc3ccc4c(c3)CCC4)o2)CC1	-8	8	-2	.	.	.	.
Cc1nn(C(=O)CNC(=O)c2ccccc2)c(C)c1C	15	-1	0	5	.	.	.
O=C1[C@@H]2Cc3c([nH]c4ccccc34)C(c3cccc(Br)c3)N2C(=O)CN1C1CCN(Cc2ccccc2)CC1 (stereo partly drawn)	-63	15	41*	29	54*	5	28*
CCN(CC(=O)Nc1ccc(OC)cc1)C(=O)c1ccc2c(c1)NC(=O)C(C)S2 (stereo not drawn)	.	-3	18*	.	48*	-1	24*
Cc1ccc(CNC(=O)CSc2nc3ccccc3[nH]2)cc1	1	0	3	-2	.	.	.
COCCNC(=O)C1(C)CCN(Cc2noc(-c3c(C)noc3C)n2)C1 (stereo not drawn)	.	.	0	.	.	.	.
C#Cc1ccc([C@H]2C=C(C(=O)NCc3nc4ccccc4[nH]3)O[C@@H](OCC)[C@@H]2CCCO)cc1	.	6	12*	.	36*	3	17*
